Results of several laboratories.
NMUR1: Neuromedin-U receptor 1 (NMUR1, Homo sapiens, UniProt Q9HB89)
Maob: Amine oxidase [flavin-containing] B (Maob, Rattus norvegicus, UniProt P19643)
RET: Proto-oncogene tyrosine-protein kinase receptor Ret (RET, Homo sapiens, UniProt P07949)
GRM2: Metabotropic glutamate receptor 2 (GRM2, Homo sapiens, UniProt Q14416)
ALPI: Intestinal-type alkaline phosphatase (ALPI, Bos taurus, UniProt P19111)
EPHX2: Bifunctional epoxide hydrolase 2 (EPHX2, Homo sapiens, UniProt P34913)

CC(C)C[C@H](NC(=O)[C@H](Cc1ccccc1)NC(=O)[C@@H](N)Cc1ccc(O)cc1)C(=O)N[C@@H](Cc1ccccc1)C(=O)N[C@@H](CCCNC(=N)N)C(=O)N1CCC[C@H]1C(=O)N[C@@H](CCCNC(=N)N)C(=O)N[C@@H](CC(N)=O)C(N)=O
IC50 (NMUR1; ligand displacement; radioligand; cell membranes): 0.66 nM

Cc1ccc2nc(Cl)c(C=NN=C3CS(=O)(=O)N(C)c4ccccc43)cc2c1
IC50 (Maob; enzyme activity; inhibitor; fluorescence): 1430 nM

O=C(Cc1cccc(Nc2ncnc3[nH]ccc23)c1)Nc1ccc(F)c(Cl)c1
IC50 (RET; enzyme activity; inhibitor; mobility shift): > 20000 nM

COc1ccc(-c2cc(C(N)=O)ncc2OCc2ccc(OC)nc2)c(F)c1
IC50 (GRM2; ion flux; antagonist): 224 nM

Cc1ccc(C(=O)Nc2ccc(Oc3cc4cnn(C)c4cc3-c3cn[nH]c3)c(F)c2)c(=O)n1-c1ccc(F)cc1
IC50 (RET; enzyme activity; inhibitor): 590 nM

O=C1NC2=C(C(=O)N(Cc3ccc(Cl)cc3)C2)C(c2ccc(O)cc2)N1 (stereo not shown)
IC50 (ALPI; enzyme activity; inhibitor; absorbance): 5350 nM

CC(=NN=C1CS(=O)(=O)N(C)c2ccccc21)c1cc(C)cs1
IC50 (Maob; enzyme activity; inhibitor; fluorescence): 3830 nM

CCC(C)(O)C(=O)N1CCC(NC(=O)Nc2ccc(OC(F)(F)F)c(F)c2)CC1 (stereo not shown)
IC50 (EPHX2; enzyme activity; inhibitor): 0.09 nM

O=C1NC2=C(C(=O)N(Cc3ccc(F)cc3)C2)C(c2ccc(O)cc2)N1 (stereo not shown)
IC50 (ALPI; enzyme activity; inhibitor; absorbance): 4760 nM

COc1ccc(-c2cc(C(N)=O)ncc2OCc2ccc(F)nc2)c(F)c1
IC50 (GRM2; ion flux; antagonist): 74 nM

COc1ccc(-c2nsc(NC(=O)[C@@H]3C[C@H]3C)c2C)cc1
IC50 (GRM2; calcium signal; antagonist): > 12500 nM

O=C1NC2=C(C(=O)N(c3nc4ccccc4[nH]3)C2)C(c2ccc(O)cc2)N1 (stereo not shown)
IC50 (ALPI; enzyme activity; inhibitor; absorbance): 11300 nM

CC(C)CCC[C@@H](C)[C@H]1CC[C@H]2[C@@H]3C[C@@H](NCCc4c[nH]cn4)[C@@]4(O)C[C@@H](O)CC[C@]4(C)[C@H]3CC[C@]12C
IC50 (EPHX2; enzyme activity; inhibitor): > 100000 nM

O=c1cc(-c2ccc(O)c(-c3c(O)cc(O)c4c(=O)cc(-c5ccc(O)cc5)oc34)c2)oc2cc(O)cc(O)c12
IC50 (Tyrosine-protein kinase JAK2 (JAK2, Homo sapiens, UniProt O60674); enzyme activity; inhibitor): 5000 nM

CC(=NN=C1CS(=O)(=O)N(C)c2ccccc21)c1sccc1C
IC50 (Maob; enzyme activity; inhibitor; fluorescence): 2380 nM

O=C(CCCCCCCCc1ccc(O)cc1)c1c(O)cccc1O
IC50 (EPHX2; enzyme activity; inhibitor; fluorescence): 18600 nM

O=C1NC2=C(C(=O)N(c3ccc(Cl)cc3)C2)C(c2ccccc2O)N1 (stereo not shown)
IC50 (ALPI; enzyme activity; inhibitor; absorbance): 2940 nM

CC(C)(C)n1nc(-c2ccc3nc(OC4CC4)ccc3c2)c(C(N)=O)c1N
IC50 (Mitogen-activated protein kinase kinase kinase 10 (MAP3K10, Homo sapiens, UniProt Q02779); cell-free assay): > 10000 nM

O=C1NC2=C(C(=O)N(Cc3ccc(F)cc3)C2)C(c2ccccc2O)N1 (stereo not shown)
IC50 (ALPI; enzyme activity; inhibitor; absorbance): 1270 nM

COc1ccc2c(Oc3ccc4c(C(=O)Nc5ccccc5N)cccc4c3)ccnc2c1
IC50 (RET; enzyme activity; inhibitor): > 500 nM

CCCC(CNC(=O)Nc1ccccc1F)C1C2CC3CC(C2)CC1C3 (stereo not shown)
IC50 (EPHX2; enzyme activity; inhibitor; fluorescence): 106 nM

O=C1NC2=C(C(=O)N(c3ccc(F)cc3)C2)C(c2ccc(O)cc2)N1 (stereo not shown)
IC50 (ALPI; enzyme activity; inhibitor; absorbance): 2500 nM

CCC(CC12CC3CC(CC(C3)C1)C2)NC(=O)Nc1ccccc1F (stereo not shown)
IC50 (EPHX2; enzyme activity; inhibitor; fluorescence): 631 nM

CNC(=O)c1cc2c(Oc3ccc(NC(=O)C4(C(=O)Nc5ccc(F)cc5)CC4)cc3)ccnc2cc1OC
IC50 (Tyrosine-protein kinase Lck, phosphorylated (LCK, Homo sapiens, UniProt P06239); enzyme activity; inhibitor; radiometric): 10 nM

O=C1N=C(Nc2ccccc2)S/C1=C\c1ccccc1OCc1cn(Cc2ccccc2Br)nn1
IC50 (Aldo-keto reductase family 1 member B1 (AKR1B1, Homo sapiens, UniProt P15121); enzyme activity; inhibitor; absorbance; pH 6.2): 37000 nM

CC(=NN=C1CS(=O)(=O)N(C)c2ccccc21)c1cc(Cl)sc1Cl
IC50 (Maob; enzyme activity; inhibitor; fluorescence): 2580 nM

COc1ccc(-c2cc(C(N)=O)ncc2OCc2cnc(OC)nc2)c(F)c1
IC50 (GRM2; ion flux; antagonist): 261 nM

O=c1[nH]c2c(Br)cccc2n1C1CCN(S(=O)(=O)c2ccc(I)cc2)CC1
IC50 (N-glycosylase/DNA lyase (OGG1, Homo sapiens, UniProt O15527); enzyme activity; inhibitor): 14000 nM

Cn1ccc(COc2cnc(C(N)=O)cc2-c2ccc(F)cc2)n1
IC50 (GRM2; ion flux; antagonist): 58 nM

CC12CC3(C)CC(C)(C1)CC(NC(=O)Nc1ccccc1F)(C2)C3
IC50 (EPHX2; enzyme activity; inhibitor; fluorescence): 94.3 nM

CCN1CCN(Cc2ccc(NC(=O)Nc3ccc(Oc4cc(NC)ncn4)cc3)cc2C(F)(F)F)CC1
IC50 (Dual specificity mitogen-activated protein kinase kinase 4 (MAP2K4, Homo sapiens, UniProt P45985); enzyme activity; inhibitor; ADP detection): 40000 nM

Cc1cnc(-c2ccc(-c3ccc(NC(=O)Nc4c(F)cc(F)cc4F)cc3F)c3c2C(=O)NC3)[nH]1
IC50 (RET; enzyme activity; inhibitor): 14.8 nM

COc1ccc(-c2cc(C(N)=O)ncc2OCc2ccnc(F)c2)c(F)c1
IC50 (GRM2; ion flux; antagonist): 46 nM

CC(=NN=C1CS(=O)(=O)N(C)c2ccccc21)c1sccc1Br
IC50 (Maob; enzyme activity; inhibitor; fluorescence): 3820 nM

COc1ccc(-c2cc(C(N)=O)ncc2OCc2ccncc2)c(F)c1
IC50 (GRM2; ion flux; antagonist): 33 nM

CC(=NN=C1CS(=O)(=O)N(C)c2ccccc21)c1cccs1
IC50 (Maob; enzyme activity; inhibitor; fluorescence): 1980 nM

CC(C)C[C@H](NC(=O)[C@H](Cc1ccccc1)NC(=O)[C@H](Cc1ccc(O)cc1)NC(=O)CNC(=O)[C@H](CCCNC(=N)N)NC(=O)[C@H](CO)NC(=O)[C@H](CCC(N)=O)NC(=O)[C@H](CO)NC(=O)[C@H](C)NC(=O)[C@H](Cc1ccccc1)NC(=O)[C@@H]1CCCN1C(=O)[C@H](CO)NC(=O)[C@H](CCC(N)=O)NC(=O)[C@H](Cc1ccccc1)NC(=O)[C@H](CCC(=O)O)NC(=O)[C@H](CCC(=O)O)NC(=O)[C@H](CC(=O)O)NC(=O)[C@@H](NC(=O)[C@H](CCCNC(=N)N)NC(=O)[C@@H](N)Cc1ccccc1)C(C)C)C(=O)N[C@@H](Cc1ccccc1)C(=O)N[C@@H](CCCNC(=N)N)C(=O)N1CCC[C@H]1C(=O)N[C@@H](CCCNC(=N)N)C(=O)N[C@@H](CC(N)=O)C(N)=O
IC50 (NMUR1; ligand displacement; radioligand; cell membranes): 0.11 nM
